The test system of one series is THP-1. The series can be described thus: Antiinflammatory activity in human THP1 cells assessed as inhibition of LPS-induced TNFalpha production by PLAP reporter assay. It is filed as functional, cell-based. In short, it runs like this: (§1)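 Stably transfected PLAP reporter lines (TNFα-promoter/5'-UTR-PLAP in THP-1-33; β-actin-promoter-PLAP in B164), kept in RPMI1640 with 10% heat-inactivated endotoxin-free FBS and G418 1 mg/mL. Seeded at 1.0×10^4 cells/well, preincubated with compound 30 min, then stimulated with LPS 100 ng/ml (E. coli 0127:B08 or 011:B4). After 24-48 h, supernatant alkaline phosphatase activity read; IC50 reported.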
Background: In a reporter assay the amount or activity of a reporter protein is the signal.

A short description of series [1]: Antiinflammatory activity in human B164 cells assessed as inhibition of LPS-induced Actin production by PLAP reporter assay. Type of series: functional, cell-based. The essentials: as §1
The nature of series [2]: Metabolic stability in mouse plasma after 2 hrs. Type of series: ADME, cell-free. The conditions noted are these: read-out: Stability. The essentials:
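Compound at 50 μg/ml or 50 μM in freshly prepared heparinized mouse blood, incubated at 37 °C for 0, 30 and 120 min. Each sample extracted with MeOH containing 0.2% perchloric acid. Analyzed by reverse-phase HPLC, 30% acetonitrile in KH2PO4 buffer pH 3.5. Parent peak area at each time expressed as % of the 0 min area.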

Series [3] deals with U-937. The series can be described thus: Antiinflammatory activity in human U937 cells assessed as inhibition of LPS-induced Actin production by ELISA. It is filed as functional, cell-based.
Series [4] deals with U-937. Briefly: Antiinflammatory activity in human U937 cells assessed as inhibition of LPS-induced TNFalpha production by ELISA. It is filed as functional, cell-based.
Series [5] is described as follows: Volume of distribution at steady state in BALB/c mouse at 3 mg/kg, iv. The conditions noted are these: in vivo, read-out: Vdss. It is filed as ADME, organism-based. Details: dose 3 mg/kg, route intravenous. In short, it runs like this: (§2)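 Single intravenous dose given to BALB/c mice. Parent drug levels were measured in plasma over time after dosing. CL, VDss, t1/2 and AUC were derived from these plasma levels. AUC is reported normalised to dose, […].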

Series [6] deals with Mus musculus. Briefly: Normalised AUC in BALB/c mouse at 3 mg/kg, iv. To be noted: in vivo. Type of series: ADME, organism-based. Details: dose 3 mg/kg, route intravenous. In short, it runs like this: as §2
A short description of series [7]: Half life in BALB/c mouse at 3 mg/kg, iv. It is filed as ADME, organism-based. Details: route intravenous, dose 3 mg/kg. The conditions noted are these: in vivo. The essentials:
as §2

Series [8] is described as follows: Clearance in BALB/c mouse at 3 mg/kg, iv. To be noted: in vivo. Details: dose 3 mg/kg, route intravenous. It is filed as ADME, organism-based. In short, it runs like this:
as §2

The species entered for series [9] is Mus musculus. The series can be described thus: Antiinflammatory activity in mouse assessed as inhibition of LPS-induced IL6 production. It is filed as functional, organism-based. In short, it runs like this:
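Mice given compound together with LPS by tail-vein injection in 10% cyclodextrin. Blood collected 3 h later and plasma IL-6 measured by ELISA. Mean with SEM, n = 6-8. Compared against the LPS-treated control group by Dunnett's post hoc test, P<0.05.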

From ChEMBL document CHEMBL1154317, “Discovery of a potent, metabolically stabilized resorcylic lactone as an anti-inflammatory lead” (Bioorg Med Chem Lett, 2009) come the findings set out here.

Structures are written as SMILES. Activity calls are given as the source filed them. The calls are words filed in the database; no cut-off is given here. A value given as a limit tells only on which side of the number the result lay.

As usually defined, the IC50 is the concentration that gives 50% inhibition. For orientation: half-life means how long it takes for the measured level to halve. Higher therefore signals slow decline. What is called clearance is a measure of how efficiently the substance is removed, as volume per time. A low value points to a low capacity for elimination.

Regarding `CC[C@H]1C/C=C\C(=O)[C@@H](O)[C@@H](O)C/C=C/c2cc(OC)cc(O)c2C(=O)O1`, the values for the IC50 (with THP-1; in [1]) were 59 nM and 2440 nM, respectively.

Consider `COc1cc(O)c2c(c1)/C=C/C[C@H](O)[C@H](O)C(=O)/C=C\[C@H](OC)[C@H](C)OC2=O`, for which the remaining at 2 h in series [2] is 25%. Besides, the IC50 with THP-1 is 239 nM; in series [1] it was 7600 nM.

For the compound `COc1cc(O)c2c(c1)/C=C/C[C@H](O)[C@H](O)/C=C\C(C)(C)COC2=O`, the half-inhibitory concentration (IC50) (with THP-1; in series [1]) was over 10000 nM throughout.

On to `COc1ccc(CO[C@@H]2/C=C\C(=O)[C@@H](O)[C@@H](O)C/C=C/c3cc(OC)cc(O)c3C(=O)O[C@H]2C)cc1`, for which the results for the IC50 (with THP-1; in series [1]) were 888 nM and over 10000 nM, respectively.

Take `COc1cc(O)c2c(c1)/C=C/C[C@H](O)[C@H](O)C(=O)/C=C\CCOC2=O`: the values for the IC50 (with THP-1; in [1]) were 69 nM and 2800 nM, respectively.

As to `COc1cc(O)c2c(c1)/C=C/C[C@H](O)[C@H](O)/C=C\[C@@H](C)COC2=O`, the IC50 in the series on THP-1 was 203 nM; in series [1], over 10000 nM.

Consider `COc1cc(O)c2c(c1)/C=C/C[C@H](O)[C@H](O)C(=O)/C=C\C[C@@H](C)OC2=O`, for which the IC50 was 1050 nM in the series on THP-1 and 7060 nM in [1].

With `COc1cc(O)c2c(c1)/C=C/C[C@H](O)[C@H](O)C(=O)/C=C\[C@H]1CCC[C@H]1OC2=O`, the remaining at 2 h in [2] is 34%. For the same compound, the results for the IC50 (in the series with THP-1; in series [1]) were 4000 nM and over 30000 nM, respectively.

For the compound `CC[C@@H]1C/C=C\C(=O)[C@@H](O)[C@@H](O)C/C=C/c2cc(OC)cc(O)c2C(=O)O1`, the values for the IC50 (in the series with THP-1; in series [1]) were 5210 nM and 8470 nM, respectively.

As to `COc1cc(O)c2c(c1)/C=C/C[C@H](O)[C@H](O)C(=O)/C=C\C[C@H](c1ccccc1)OC2=O`, the IC50 came to 3690 nM in the series with THP-1 and 4410 nM in [1].

Take `COc1cc(O)c2c(c1)/C=C/C[C@H](O)[C@H](O)/C=C\[C@@H](Cc1ccccc1)[C@H](C)OC2=O`: the IC50 (in the series with THP-1; in [1]) was over 10000 nM each time.

As for `COc1cc(O)c2c(c1)/C=C/C[C@H](O)[C@H](O)C(=O)C1CC1OC2=O` (stereo not given in full), the IC50 (in the series with THP-1; in series [1]) was over 10000 nM throughout.

For `CC[C@@H]1/C=C\[C@@H](O)[C@@H](O)C/C=C/c2cc(OC)cc(O)c2C(=O)O[C@H]1C`, the inhibition entry in the series on U-937 [3] and in the series with U-937 [4] was “inactive” throughout.

On to `COc1cc(O)c2c(c1)/C=C/C[C@H](O)[C@H](O)C(=O)/C=C\C[C@H](C(F)(F)F)OC2=O`, for which the IC50 in the series on THP-1 was 31 nM; in series [1], 1330 nM.

With `COc1cc(O)c2c(c1)/C=C/C[C@@H](O)[C@@H](O)C(=O)/C=C\C[C@@H](C)OC2=O`, the figures for the IC50 (with THP-1; in [1]) were 2620 nM and 4980 nM, respectively.

In the case of `COc1cc(O)c2c(c1)/C=C/C[C@H](O)[C@H](O)/C=C\[C@@H](C)CNC2=O`, the IC50 is 259 nM with THP-1 and over 10000 nM in series [1].

With `COc1cc(O)c2c(c1)/C=C/C[C@H](O)[C@H](O)C(=O)/C=C\C[C@H](C)OC2=O`, the Vd in [5] worked out at 3.3 L/kg. Further, the remaining at 2 h in [2] was 2%. Further, the IC50 with THP-1 stood at 11 nM; in [1], 2370 nM. Further, the AUC/dose in the series on Mus musculus [6] was 23.8 ng·h/mL/(mg/kg). In [7], this compound gave a half-life of 0.05 h. In series [8], this compound showed a clearance of 710 mL/min/kg.

Turning to `COc1cc(O)c2c(c1)/C=C/C[C@H](O)[C@H](O)/C=C\[C@@H](CC(F)(F)F)[C@H](C)OC2=O`, the IC50 is 9000 nM in the series on THP-1 and over 10000 nM in [1].

For `COc1cc(O)c2c(c1)/C=C/C[C@H](O)[C@H](O)C(=O)/C=C\[C@@H]1CCC[C@@H]1OC2=O`, in series [2], the remaining at 2 h was 77%. Further, the IC50 is 667 nM in the series on THP-1 and 3000 nM in series [1].

Regarding `COc1cc(O)c2c(c1)/C=C/C[C@H](O)[C@H](O)/C=C\[C@H](C)[C@H](C)OC2=O`, the half-maximal inhibitory concentration (IC50) with THP-1 was 1140 nM; in series [1], over 10000 nM.

In the case of `COc1cc(O)c2c(c1)/C=C/C[C@H](O)[C@H](O)/C=C\[C@H](C)[C@@H](C)OC2=O`, the IC50 (in the series on THP-1; in series [1]) was over 10000 nM in each case.

Regarding `COc1cc(O)c2c(c1)/C=C/C[C@H](O)[C@H](O)/C=C(\F)[C@@H](C)[C@H](C)NC2=O`, the IC50 was 200 nM in the series with THP-1 and over 10000 nM in series [1].

With `COc1cc(O)c2c(c1)/C=C/C[C@H](O)[C@H](O)C(=O)/C=C\[C@@H](C)[C@H](C)OC2=O`, the inhibition entry in the series listed under Mus musculus [9] was “Active”. Besides, the Vd in series [5] was 1.69 L/kg. In addition, in [2], the remaining at 2 h is over 80%. Moreover, the IC50 was 136 nM with THP-1 and over 10000 nM in series [1]. In addition, the AUC/dose with Mus musculus [6] was 181 ng·h/mL/(mg/kg). In [7], the half-life is 3.44 h. Further, the clearance in [8] is 91.8 mL/min/kg.
